Measured values as given in ChEMBL document CHEMBL1126587, “Novel 6-alkoxypurine 2',3'-dideoxynucleosides as inhibitors of the cytopathic effect of the human immunodeficiency virus” (J Med Chem, 1993).

Experiments:
[1] = substrate: Nc1ncnc2c1ncn2[C@H]1CC[C@@H](CO)O1; assay: Compound was tested for adenosine deaminase assay in calf intestine
Method in brief: (§1)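 Calf intestinal adenosine deaminase, dialyzed against deionized water to remove ammonium sulfate. Dealkoxylation/deamination followed spectrophotometrically at 25 °C, pH 6.8 (adenosine: Δε −5.85 mM⁻¹cm⁻¹ at 270 nm). Km from initial velocity analysis. Relative velocity compares 100 μM dideoxynucleoside against 100 μM adenosine.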

[2] = substrate: CCOc1ncnc2c1ncn2C1CCC(CO)O1; assay: (§2) Michaelis-Menten constant for adenosine deaminase assay in calf intestine; method in brief: as §1
[3] = substrate: COc1ncnc2c1ncn2C1CCC(CO)O1; assay: as §2; method in brief: as §1

B1: Adenosine deaminase (Bos taurus), P56658 (protein)
chain: MAQTPAFNKPKVELHVHLDGAIKPETILYYGRKRGIALPADTPEELQNIIGMDKPLSLPEFLAKFDYYMPAIAGCREAVKRIAYEFVEMKAKDGVVYVEVRYSPHLLANSKVEPIPWNQAEGDLTPDEVVSLVNQGLQEGERDFGVKVRSILCCMRHQPSWSSEVVELCKKYREQTVVAIDLAGDETIEGSSLFPGHVKAYAEAVKSGVHRTVHAGEVGSANVVKEAVDTLKTERLGHGYHTLEDATLYNRLRQENMHFEVCPWSSYLTGAWKPDTEHPVVRFKNDQVNYSLNTDDPLIFKSTLDTDYQMTKNEMGFTEEEFKRLNINAAKSSFLPEDEKKELLDLLYKAYGMPSPASAEQCL
- Km [1]: 45 µM
- Km [2]: 650 µM
- Km [3]: 150 µM
